Data from ChEMBL document CHEMBL1140168, “Phthalides from Pittosporum illicioides var. illicioides with inhibitory activity on superoxide generation and elastase release by neutrophils” (J Nat Prod, 2008).

Assays:
[1] = Antiinflammatory activity in human neutrophils assessed as inhibition of fMLP/cytochalasin B-induced superoxide radical anion generation; format: functional, cell-based; conditions: Neutrophil
In short: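 Neutrophils from healthy adult donors were isolated by dextran sedimentation, Ficoll Hypaque centrifugation and hypotonic RBC lysis, then kept in Ca2+-free HBSS pH 7.4 at 4 °C. Cells with 0.5 mg/mL ferricytochrome c and 1 mM Ca2+ were equilibrated 2 min at 37 °C and given compound for 5 min. CB 1 µg/mL was added 3 min before 100 nM fMLP (10 min). SOD-inhibitable A550 was read continuously.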

[2] = Antiinflammatory activity in human neutrophils assessed as inhibition of fMLP/Cytochalasin B-induced elastase release; format: functional, cell-based; conditions: Neutrophil
In short: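 Elastase release (azurophilic degranulation) was measured in donor neutrophils (6 × 10^5/mL) with MeO-Suc-Ala-Ala-Pro-Val-p-nitroanilide substrate at 100 µM. Cells were equilibrated 2 min at 37 °C, then pretreated with compound for 5 min. Stimulation was with fMLP 100 nM plus cytochalasin B 0.5 µg/mL, and A405 was monitored continuously. IC50 came from concentration-dependent inhibition.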

Structure (SMILES)	IC50 [1]	IC50 [2]
COc1cc([C@@H]2OC[C@@H]3[C@H]2CO[C@H]3c2cc(OC)c(O)c(OC)c2)cc(OC)c1O	40.2 µM	> 50 µM
CC[C@@H]1OC(=O)c2c1cc(OC)c(OC)c2OC	17.6 µM	> 50 µM
C/C=C1\OC(=O)c2c1ccc(OC)c2OC	> 50 µM	33.9 µM
c1ccc2c(c1)[I+]c1ccccc1-2 [DIPHENYLENEIODONIUM]	1.7 µM	
COc1cc2ccc(=O)oc2c(OC)c1OC [FRAXIDIN METHYL ETHER]	48.6 µM	> 50 µM
O=S(=O)(F)Cc1ccccc1 [PHENYLMETHYLSULFONYLFLUORIDE]		202 µM
COc1cc2ccc(=O)oc2cc1OC [SCOPARONE]	41.4 µM	> 50 µM

Next, values leading:

IC50 [1]	IC50 [2]	Structure (SMILES)
13.7 µM	> 50 µM	CC[C@@H]1OC(=O)c2c1cc(OC)c(OC)c2O
45.3 µM	38.6 µM	C/C=C1\OC(=O)c2c1ccc(OC)c2O
21.2 µM	> 50 µM	CC[C@H]1OC(=O)c2c1ccc(OC)c2O
29.8 µM	> 50 µM	CC[C@@H]1OC(=O)c2c1ccc(OC)c2O
